# Assay results published in PubChem BioAssay AID1216 (Sanford-Burnham Center for Chemical Genomics, 2008).
# Screen size: about 190,000 compounds; about 660 (0.35%) were called active. Only a selection was taken, and actives are over-represented in it overall. Values without a mark were called inactive.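 Rule for the calls: active = activation factor of 2 or more at 20 µM; inactive = the rest.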
# Biological target: Mannose-6-phosphate isomerase (Homo sapiens) (UniProt P34949)
# Experiment: MPI activation at elevated mannose 6-phosphate – biochemical, fluorescence intensity, near-saturating mannose 6-phosphate, primary screen (AID 1216)
# Conditions: coupled PMI enzyme assay, resazurin fluorescence, 20 min; at 20 µM; stronger effect = higher value; 1 = untreated enzyme, 0 = substrate-free blank
# In short: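 Test system: human phosphomannose isomerase with PGI, G6PDH, diaphorase coupling enzymes; Amount: PMI at 15 ng/mL final; Reagent: Mannose-6-phosphate 1.0 mM (near-saturating) plus 0.22 mM NADP+; Timing: 20 min, room temperature; Technique: resorufin fluorescence at Ex 544/Em 590 nm; Dosing: 20 µM single dose.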
# Chain of Mannose-6-phosphate isomerase (Homo sapiens) (P34949 whole entry, looked up): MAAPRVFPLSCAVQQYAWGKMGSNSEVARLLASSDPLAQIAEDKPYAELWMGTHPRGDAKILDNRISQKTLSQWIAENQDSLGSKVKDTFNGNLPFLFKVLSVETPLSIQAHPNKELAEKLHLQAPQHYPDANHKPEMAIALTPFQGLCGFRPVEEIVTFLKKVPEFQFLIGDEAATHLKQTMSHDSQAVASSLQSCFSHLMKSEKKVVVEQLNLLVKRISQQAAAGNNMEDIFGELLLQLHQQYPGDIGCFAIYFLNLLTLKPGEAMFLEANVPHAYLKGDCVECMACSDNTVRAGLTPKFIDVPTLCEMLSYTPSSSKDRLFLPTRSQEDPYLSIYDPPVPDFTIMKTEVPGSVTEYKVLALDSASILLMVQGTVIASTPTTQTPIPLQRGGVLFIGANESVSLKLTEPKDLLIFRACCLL
row,SMILES,activation factor
1,O=C(O)c1ccc(N/N=C/c2ccc3ncccc3c2)cc1,2.3 (active)
2,CC1Cc2ccccc2N1C(=O)CSc1nnc(-c2ccc(S(=O)(=O)N3CCCC3)cc2)n1C (configuration not stated),0.4
3,CCNC(=S)NNC(=O)c1ccc2ncccc2c1,1
4,COc1cc(/C=C(/NC(=O)c2ccc(Cl)cc2Cl)C(=O)O)cc(OC)c1OC,1
5,S=C(NC1CCCCC1)NN1CCOCC1,1.1
6,CCOC(=O)C1=C(CN2CCCCCC2)NC(=O)NC1c1cccc([N+](=O)[O-])c1 (configuration not stated),0.9
7,S=c1[nH]nc(Nc2ccccc2)s1,2 (active)
8,Cc1cc(Cl)ccc1C(=O)C1CCCN(C(=O)CCN2CCCO2)C1 (configuration not stated),1.1
9,S=C(Nc1ccc(Br)cc1Cl)N1CCC2(CC1)OCCO2,0.9
10,COc1cc(/C=N/O)ccc1OCc1ccc([N+](=O)[O-])cc1,1
11,O=C(OCc1ccc([N+](=O)[O-])cc1)c1ccccn1,0.9
12,COc1ccc(C2CC(c3cccs3)=NN2C(=O)CSc2nnc(N)s2)cc1OC (configuration not stated),1
13,CC(=O)Nc1sc2c(c1C(c1cccc(F)c1)N1CCN(CCO)CC1)CCCC2 (configuration not stated),1.1
14,COc1ccc(C2CC(c3cccs3)=NN2c2ccc(F)cc2)cc1OC (configuration not stated),2.2 (active)
15,O=C(Nc1ccc(NC(=O)c2ccco2)c(Cl)c1)c1cccc([N+](=O)[O-])c1,1
16,COc1ccc(NC(=S)SC)cc1OC,0.7
17,Cc1scc(C(=O)NNC(=S)NCc2ccccc2)c1C,1.1
18,O=C(COc1ccc(-c2ccccc2)cc1)NN=C1CCCC1,1
19,CN1CCN(S(=O)(=O)c2cccc(C(=O)O)c2)CC1,1.1
20,c1ccc(Nc2n[nH]nc2-c2ccccc2)cc1,0.9
21,Cc1ccccc1N/N=C/c1ccc(N2CCOCC2)cc1,2.4 (active)
22,Cn1c(CO)cnc1SCc1ccccc1,1.1
23,Cn1cc(C(=O)NCc2ccccc2F)cn1,1
24,Cc1ccc2nc(NCCCNC(=O)c3cnccn3)c(C#N)cc2c1,0.9
25,CCOc1cc(N2CCOCC2)c(OCC)cc1NC(=O)c1ccc(C)s1,0.7
26,O=c1c2ccccc2c(-c2ccccc2)nn1Cc1ccccc1,1
27,COC(=O)c1[nH]c2cccc(C)c2c1NC(=O)CN1CCCc2ccccc21,2.1 (active)
